Consider one compound from ChEMBL document CHEMBL3994609, “Model-Based Discovery of Synthetic Agonists for the Zn2+-Sensing G-Protein-Coupled Receptor 39 (GPR39) Reveals Novel Biological Functions” (J Med Chem, 2017).

The target of series [1] is T1, G-protein coupled receptor 39 (Homo sapiens, UniProt O43194).
T1 sequence (O43194 whole entry): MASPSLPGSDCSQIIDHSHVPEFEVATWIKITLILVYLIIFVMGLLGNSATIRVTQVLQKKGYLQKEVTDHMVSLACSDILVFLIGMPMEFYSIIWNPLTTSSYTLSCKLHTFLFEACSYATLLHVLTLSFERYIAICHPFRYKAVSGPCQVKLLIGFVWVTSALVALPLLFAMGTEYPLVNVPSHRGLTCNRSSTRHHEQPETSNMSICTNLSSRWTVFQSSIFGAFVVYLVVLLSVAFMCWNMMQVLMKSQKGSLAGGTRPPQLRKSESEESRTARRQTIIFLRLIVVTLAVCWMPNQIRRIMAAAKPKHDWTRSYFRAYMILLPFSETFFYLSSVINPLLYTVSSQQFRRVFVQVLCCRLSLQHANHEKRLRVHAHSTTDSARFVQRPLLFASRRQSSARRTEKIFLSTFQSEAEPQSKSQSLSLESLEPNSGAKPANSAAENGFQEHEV
Description: Agonist activity at human GPR39 expressed in HEK293 cells co-expressing Galphaq assessed as myo-[2-3H]inositol phosphate accumulation in presence of 10 uM Zn2+ measured after 75 mins by scintillation proximity assay. Type of series: functional, cell-based.

For series [2], the target named is T2, G-protein coupled receptor 39 (Mus musculus, UniProt Q5U431).
T2 sequence (Q5U431 whole entry): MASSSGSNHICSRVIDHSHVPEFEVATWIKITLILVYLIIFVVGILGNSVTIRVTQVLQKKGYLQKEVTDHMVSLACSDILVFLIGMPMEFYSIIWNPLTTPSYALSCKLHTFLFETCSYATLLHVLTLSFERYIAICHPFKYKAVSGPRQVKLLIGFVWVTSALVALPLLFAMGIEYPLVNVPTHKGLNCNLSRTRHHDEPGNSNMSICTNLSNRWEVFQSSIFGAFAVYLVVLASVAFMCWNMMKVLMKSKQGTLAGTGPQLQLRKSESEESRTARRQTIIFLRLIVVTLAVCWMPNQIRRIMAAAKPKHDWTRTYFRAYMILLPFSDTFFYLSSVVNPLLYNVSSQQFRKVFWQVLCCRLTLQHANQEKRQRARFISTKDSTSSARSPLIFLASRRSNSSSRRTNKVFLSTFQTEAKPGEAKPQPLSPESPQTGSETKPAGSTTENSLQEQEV
In words: Agonist activity at mouse GPR39 expressed in HEK293 cells co-expressing Galphaq assessed as myo-[2-3H]inositol phosphate accumulation measured after 75 mins by scintillation proximity assay. Type of series: functional, cell-based.

In series [3] the target is T2, G-protein coupled receptor 39. Description: Agonist activity at mouse GPR39 expressed in HEK293 cells co-expressing Galphaq assessed as myo-[2-3H]inositol phosphate accumulation in presence of 10 uM Zn2+ measured after 75 mins by scintillation proximity assay. Type of series: functional, cell-based. A general note: In a scintillation proximity assay essentially only radioactivity close to the scintillant gives light.

Series [4] deals with T3, G-protein coupled receptor 39 (Homo sapiens) (UniProt O43194).
T3 sequence (whole entry): T1 sequence (O43194 whole entry)
In words: Agonist activity at GPR39 (unknown origin) expressed in COS7 cells co-expressing Galphas assessed as increase in intracellular cAMP level measured after 30 mins by chemiluminescence assay. It counts as functional, cell-based. (cAMP levels reflect the balance of adenylyl cyclase and phosphodiesterase activity.)

The target in series [5] is T3, G-protein coupled receptor 39 (Homo sapiens). In words: (§1) Agonist activity at GPR39 (unknown origin) expressed in COS7 cells co-expressing Galphas assessed as increase in intracellular cAMP level in presence of 3 uM Zn2+ measured after 30 mins by chemiluminescence assay. Type of series: functional, cell-based.
The target in series [6] is T1, G-protein coupled receptor 39. The series is described as §1. Type of series: functional, cell-based.
Series [7] deals with Growth hormone secretagogue receptor type 1 (Homo sapiens) (UniProt Q92847). In words: Agonist activity at human ghrelin receptor ([…]) assessed as myo-[2-3H]inositol phosphate accumulation measured after 75 mins by scintillation proximity assay. Type of series: functional.
Series [8] addresses Motilin receptor (Homo sapiens) (UniProt O43193). Description: Agonist activity at human motilin receptor (412 residues) assessed as myo-[2-3H]inositol phosphate accumulation measured after 75 mins by scintillation proximity assay. Type of series: functional.
Series [9] deals with Neuromedin-U receptor 2 (Homo sapiens) (UniProt Q9GZQ4). In words: Agonist activity at human NMU2 receptor assessed as myo-[2-3H]inositol phosphate accumulation measured after 75 mins by scintillation proximity assay. Type of series: functional.
Series [10] is described as follows: Apparent permeability from apical to basolateral side in human Caco2 cells by LC-MS/MS analysis. Type of series: ADME, cell-based. The conditions noted are these: Caco-2. For orientation: Caco-2 cells form a polarised layer with tight junctions and transporters.
Series [11] can be described thus: Half life in human liver microsomes at 3 uM measured by LC-MS/MS analysis. Type of series: ADME, microsome.
Series [12] concerns the target C-C chemokine receptor type 5 (Macaca mulatta) (UniProt P61813). Description: Agonist activity at full length rhesus monkey CCR5 assessed as myo-[2-3H]inositol phosphate accumulation measured after 75 mins by scintillation proximity assay. It counts as functional.
Series [13] has as its target Growth hormone secretagogue receptor type 1 (Homo sapiens) (UniProt Q92847). Description: Agonist activity at human ghrelin receptor ([…]) assessed as myo-[2-3H]inositol phosphate accumulation in presence of 10 uM Zn2+ measured after 75 mins by scintillation proximity assay. Type of series: functional.
Series [14] concerns the target Motilin receptor (Homo sapiens) (UniProt O43193). Description: Agonist activity at human motilin receptor (412 residues) assessed as myo-[2-3H]inositol phosphate accumulation in presence of 10 uM Zn2+ measured after 75 mins by scintillation proximity assay. It counts as functional.
Series [15] addresses Neuromedin-U receptor 2 (Homo sapiens) (UniProt Q9GZQ4). Description: Agonist activity at human NMU2 receptor assessed as myo-[2-3H]inositol phosphate accumulation in presence of 10 uM Zn2+ measured after 75 mins by scintillation proximity assay. It counts as functional.
Series [16] deals with T4, C-C chemokine receptor type 1 (Homo sapiens) (UniProt P32246).
T4 sequence (whole entry): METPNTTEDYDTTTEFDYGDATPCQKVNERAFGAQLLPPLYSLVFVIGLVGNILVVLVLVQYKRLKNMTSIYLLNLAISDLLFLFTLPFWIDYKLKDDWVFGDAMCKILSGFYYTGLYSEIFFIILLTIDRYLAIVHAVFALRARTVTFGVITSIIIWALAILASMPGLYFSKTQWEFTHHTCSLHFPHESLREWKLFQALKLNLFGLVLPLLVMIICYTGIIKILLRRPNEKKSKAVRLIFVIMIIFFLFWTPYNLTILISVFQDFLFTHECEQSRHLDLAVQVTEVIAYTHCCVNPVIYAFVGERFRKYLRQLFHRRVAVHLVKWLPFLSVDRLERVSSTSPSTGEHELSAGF
Description: Agonist activity at full length human CCR1 assessed as myo-[2-3H]inositol phosphate accumulation in presence of 10 uM Zn2+ measured after 75 mins by scintillation proximity assay. It counts as functional.

For series [17], the target named is C-C chemokine receptor type 5 (Macaca mulatta) (UniProt P61813). Description: Agonist activity at full length monkey CCR5 assessed as myo-[2-3H]inositol phosphate accumulation in presence of 10 uM Zn2+ measured after 75 mins by scintillation proximity assay. Type of series: functional.
Series [18] is described as follows: Increase in CGRP-induced somatostatin release in primary gastric mucosal cells isolated from GPR39 deficient C57BL/6 mouse at 1 uM in presence of 10 uM of Zn2+ measured after 4 hrs by radioimmunoassay relative to control. It counts as functional, Primary gastric mucosal cell. The conditions noted are these: in the assay text read “C57BL/6 mouse” for “GPR39 deficient C57BL/6 mouse”.

Series [19] deals with T5, G-protein coupled receptor 39 (Mus musculus) (UniProt Q5U431).
T5 sequence (whole entry): T2 sequence (Q5U431 whole entry)
In words: Agonist activity at GPR39 in primary gastric mucosal cells isolated from C57BL/6 mouse assessed as myo-[2-3H]inositol phosphate accumulation in presence of 10 uM Zn2+ measured after 75 mins by scintillation proximity assay. Type of series: functional. An outline of the steps:
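Primary murine gastric mucosal cell cultures stimulated with ligand plus 10 μM Zn2+; inositol phosphate turnover read out as for the transfected-cell IP accumulation assay.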

Series [20] can be described thus: Aqueous solubility of the compound in phosphate buffered saline at pH 7.0 at 10 mM by turbidimetric method.

Molecules are shown by their SMILES. pEC50: −log10 of the molar value. In brackets after ≈: the same amount, converted by molar mass. Activity calls are given as the source filed them.

In general, pEC50 refers to the EC50 on a negative log10 scale, so that one unit is a factor of ten. As usually defined, the Papp A→B is how fast a substance crosses the layer from the apical side. For orientation: half-life means the time needed for the level to fall by half in the phase considered. As usually defined, the solubility (kinetic) is the concentration staying in solution when a stock, usually in DMSO, is diluted into the medium.

Chain of Motilin receptor (Homo sapiens) (O43193 whole entry): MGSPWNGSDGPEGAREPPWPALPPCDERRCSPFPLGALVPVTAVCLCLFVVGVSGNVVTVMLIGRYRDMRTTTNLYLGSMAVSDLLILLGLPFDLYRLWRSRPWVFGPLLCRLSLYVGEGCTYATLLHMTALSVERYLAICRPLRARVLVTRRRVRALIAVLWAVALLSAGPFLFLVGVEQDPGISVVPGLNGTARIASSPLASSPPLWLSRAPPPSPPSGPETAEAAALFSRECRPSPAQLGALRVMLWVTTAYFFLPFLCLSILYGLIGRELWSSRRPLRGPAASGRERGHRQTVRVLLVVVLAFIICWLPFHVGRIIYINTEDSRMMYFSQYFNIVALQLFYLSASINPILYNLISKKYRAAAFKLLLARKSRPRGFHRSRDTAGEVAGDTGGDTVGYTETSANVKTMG
Chain of Neuromedin-U receptor 2 (Homo sapiens) (Q9GZQ4 whole entry): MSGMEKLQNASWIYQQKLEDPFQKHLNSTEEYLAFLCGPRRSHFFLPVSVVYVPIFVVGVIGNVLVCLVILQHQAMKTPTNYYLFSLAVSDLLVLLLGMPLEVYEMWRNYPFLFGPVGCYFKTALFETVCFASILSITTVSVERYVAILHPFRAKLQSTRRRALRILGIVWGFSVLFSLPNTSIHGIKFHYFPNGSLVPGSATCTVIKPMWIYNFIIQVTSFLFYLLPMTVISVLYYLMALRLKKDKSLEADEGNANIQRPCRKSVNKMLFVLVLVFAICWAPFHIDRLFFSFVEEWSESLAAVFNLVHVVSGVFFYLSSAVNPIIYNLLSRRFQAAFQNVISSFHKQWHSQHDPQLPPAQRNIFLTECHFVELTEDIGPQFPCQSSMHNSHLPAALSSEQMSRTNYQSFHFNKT
Chain of Growth hormone secretagogue receptor type 1 (Homo sapiens) (Q92847 whole entry): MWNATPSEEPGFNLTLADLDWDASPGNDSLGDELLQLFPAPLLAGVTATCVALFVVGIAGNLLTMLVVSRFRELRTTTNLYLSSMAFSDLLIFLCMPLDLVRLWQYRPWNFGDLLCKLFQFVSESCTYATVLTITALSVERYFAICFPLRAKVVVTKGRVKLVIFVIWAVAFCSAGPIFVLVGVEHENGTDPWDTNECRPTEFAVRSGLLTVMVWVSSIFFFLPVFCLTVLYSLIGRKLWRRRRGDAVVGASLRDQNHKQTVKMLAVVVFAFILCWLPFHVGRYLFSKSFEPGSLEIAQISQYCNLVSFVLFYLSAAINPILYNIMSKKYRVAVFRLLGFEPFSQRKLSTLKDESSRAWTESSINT

As for `Cc1nn(-c2ncnc3nc[nH]c23)c2c1C(c1ccc(F)cc1Cl)CC(=O)N2` (stereo not given), the pEC50 in series [1] is 8.05; in [2], 6.74; in series [3] it was 8.30; in series [6], 7.77. The outcome in [4], in series [7], in [8], in series [9], in [12] and in [13] was inactive. Besides, the result in series [14], in series [15], in series [16] and in series [17] was inactive. In addition, the Activity entry in [5] was “Dose-dependent effect”; in series [18] it was 53%; in series [19] it was “Dose-dependent effect”. Further, in series [10], the Papp A→B was determined as 25 ×10⁻⁶ cm/s. This compound registered a half-life at 3 µM in series [11] of 58 min. The same compound came in with a kinetic solubility at 10000 µM in series [20] of 65 µM (≈ 25.9 µg/mL).
